Data published in BindingDB's records for PubMed 34730959 (The University of Sydney, 2022).

Molecular target: Procathepsin L (Homo sapiens, UniProt P07711)
Assay: Inhibition of human recombinant Cathepsin L assessed remaining activity using Z-FR-AMC as substrate incubated for 30 mins by fluorometric assay
How it was run: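 Recombinant human cathepsins: L, B, V and K at 1.11 nM, S at 4.44 nM. Each was preincubated 30 min at 25 °C with 3333 to 0.006 nM compound. Z-FR-AMC was added at 40 μM final. AMC release rate over 0–30 min was compared with DMSO (ex/em 360/460). IC50 from four technical replicates.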

Procathepsin L, sequence (P07711 whole entry): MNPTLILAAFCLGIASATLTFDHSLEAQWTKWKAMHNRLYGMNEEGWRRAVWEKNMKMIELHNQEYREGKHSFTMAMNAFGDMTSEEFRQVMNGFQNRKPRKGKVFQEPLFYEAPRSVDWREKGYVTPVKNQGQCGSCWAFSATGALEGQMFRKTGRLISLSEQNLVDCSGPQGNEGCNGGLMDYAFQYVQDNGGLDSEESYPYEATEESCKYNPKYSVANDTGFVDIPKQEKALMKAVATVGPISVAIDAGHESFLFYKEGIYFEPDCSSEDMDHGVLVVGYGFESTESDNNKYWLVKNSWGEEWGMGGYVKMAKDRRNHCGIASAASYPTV

## COC1=CC(=O)N(C(=O)/C=C/[C@H](C)NC(=O)[C@H](CCc2ccccc2)NC(=O)[C@H](CC2CCCCC2)NC(=O)[C@H](C(C)C)N(C)C)[C@H]1Cc1c[nH]c2ccccc12
  IC50: 6 pM
